Results reported in ChEMBL document CHEMBL1145924 (J Med Chem, 2003).
Values joined by “and” are separate entries in the source; they are usually repeats but may differ in a detail not shown here. Equal entries are not always repeated.

What was measured:
Histamine H1 receptor [1] = target: T1, Histamine H1 receptor (Cavia porcellus, UniProt P31389); experiment: Effective concentration against histamine H1 receptor in guinea pig ileum; assay type: tissue-based
[2] = target: Histamine H1 receptor (Cavia porcellus) (UniProt P31389); experiment: (§1) Equilibrium dissociation constant (pKp) against histamine H1 receptor in guinea pig ileum; assay type: tissue-based
Sequence of Histamine H1 receptor (Cavia porcellus) (P31389 whole entry): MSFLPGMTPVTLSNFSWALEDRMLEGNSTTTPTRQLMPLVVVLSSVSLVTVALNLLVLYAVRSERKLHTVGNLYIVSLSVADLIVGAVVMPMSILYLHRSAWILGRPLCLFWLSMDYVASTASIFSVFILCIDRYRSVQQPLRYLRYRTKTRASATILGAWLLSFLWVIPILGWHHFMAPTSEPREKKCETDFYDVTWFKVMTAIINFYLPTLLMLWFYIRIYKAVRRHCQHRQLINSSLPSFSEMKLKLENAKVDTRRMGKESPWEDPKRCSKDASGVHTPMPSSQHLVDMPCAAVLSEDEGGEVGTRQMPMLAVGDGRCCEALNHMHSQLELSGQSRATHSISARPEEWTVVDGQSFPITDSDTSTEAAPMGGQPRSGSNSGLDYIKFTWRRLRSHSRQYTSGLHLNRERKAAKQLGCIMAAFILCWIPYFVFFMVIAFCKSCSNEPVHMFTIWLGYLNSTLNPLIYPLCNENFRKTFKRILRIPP

[3] = target: Muscarinic acetylcholine receptor M3 (Cavia porcellus, UniProt Q8VH26); experiment: Antagonistic activity for carbachol induced contractions in guinea pig ileum against Muscarinic acetylcholine receptor M3 in the presence of mepyramine at a concentration of 1-3 micro M; assay type: functional, tissue-based; conditions: read-out: pA2 (converted)
Sequence of Muscarinic acetylcholine receptor M3 (Q8VH26 whole entry): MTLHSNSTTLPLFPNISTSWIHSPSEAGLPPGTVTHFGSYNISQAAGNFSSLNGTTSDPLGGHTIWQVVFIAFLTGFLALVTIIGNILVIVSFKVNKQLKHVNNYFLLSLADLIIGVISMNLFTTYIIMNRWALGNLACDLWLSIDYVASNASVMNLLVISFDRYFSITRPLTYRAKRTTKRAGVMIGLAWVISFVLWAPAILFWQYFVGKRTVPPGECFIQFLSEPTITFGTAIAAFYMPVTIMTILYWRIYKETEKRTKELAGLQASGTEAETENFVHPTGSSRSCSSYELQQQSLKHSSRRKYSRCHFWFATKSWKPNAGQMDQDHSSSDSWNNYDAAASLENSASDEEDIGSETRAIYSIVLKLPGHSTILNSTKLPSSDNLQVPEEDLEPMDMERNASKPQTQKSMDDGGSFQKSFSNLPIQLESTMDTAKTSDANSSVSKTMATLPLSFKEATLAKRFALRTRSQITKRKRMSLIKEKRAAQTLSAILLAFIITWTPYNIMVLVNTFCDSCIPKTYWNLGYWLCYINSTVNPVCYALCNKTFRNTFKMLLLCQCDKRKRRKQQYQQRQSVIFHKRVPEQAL

[4] = target: Histamine H2 receptor (Cavia porcellus) (UniProt P47747); conditions: Cardiac atrium
Sequence of Histamine H2 receptor (Cavia porcellus) (P47747 whole entry): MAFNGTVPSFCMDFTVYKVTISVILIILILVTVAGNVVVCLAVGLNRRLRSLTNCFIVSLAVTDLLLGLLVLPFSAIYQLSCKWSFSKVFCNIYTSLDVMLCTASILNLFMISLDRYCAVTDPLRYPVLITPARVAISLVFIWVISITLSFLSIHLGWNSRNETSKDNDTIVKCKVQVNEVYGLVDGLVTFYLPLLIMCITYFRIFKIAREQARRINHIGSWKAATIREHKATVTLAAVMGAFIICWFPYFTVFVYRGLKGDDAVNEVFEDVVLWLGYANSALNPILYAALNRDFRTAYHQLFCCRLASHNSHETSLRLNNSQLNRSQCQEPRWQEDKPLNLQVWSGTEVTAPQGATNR

Cavia porcellus [5] = species: Cavia porcellus; experiment: Apparent pA2 value at 3 nM concentration of mepyramine in guinea pig ileum; assay type: functional; conditions: read-out: pA2 (converted)
Histamine H3 receptor = Histamine H3 receptor (Cavia porcellus, UniProt Q9JI35); experiment: Tested for Antagonistic activity at histamine H3 receptor in guinea pig ileal longitudinal muscle in the presence of mepyramine at a concentration of 1-3 micro M; assay type: functional; conditions: read-out: pA2 (converted)
Sequence of Histamine H3 receptor (Q9JI35 whole entry): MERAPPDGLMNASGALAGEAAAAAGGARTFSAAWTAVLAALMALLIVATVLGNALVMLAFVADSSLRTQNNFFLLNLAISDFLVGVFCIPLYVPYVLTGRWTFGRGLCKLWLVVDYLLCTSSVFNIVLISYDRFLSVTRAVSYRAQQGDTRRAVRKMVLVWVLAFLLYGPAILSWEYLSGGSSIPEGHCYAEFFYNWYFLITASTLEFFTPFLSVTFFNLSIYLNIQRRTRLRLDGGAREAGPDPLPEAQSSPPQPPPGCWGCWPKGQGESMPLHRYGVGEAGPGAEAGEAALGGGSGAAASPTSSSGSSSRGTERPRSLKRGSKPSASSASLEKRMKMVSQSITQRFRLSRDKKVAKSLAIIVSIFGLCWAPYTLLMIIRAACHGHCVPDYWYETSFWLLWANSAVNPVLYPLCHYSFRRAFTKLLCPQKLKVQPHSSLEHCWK
How it was run: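 Field-stimulated ileal longitudinal muscle (15 V, 0.5 ms, 0.1 Hz), 37 °C, mepyramine 1–3 μM throughout. […] Antagonists used only at concentrations not blocking M3 receptors; apparent pA2 from rightward shift.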

[6] = target: Histamine H1 receptor (Cavia porcellus) (UniProt P31389); experiment: Concentration required for agonistic activity against histamine in guinea pig ileum; assay type: functional, tissue-based
[7] = target: Histamine H1 receptor (Cavia porcellus) (UniProt P31389); experiment: Maximum response (E max) against histamine H1 receptor in guinea pig ileum; assay type: tissue-based
Histamine H1 receptor [8] = target: T2, Histamine H1 receptor (Rattus norvegicus, UniProt P31390); experiment: (§2) Effective concentration against histamine H1 receptor in rat aorta
T2 sequence (P31390 whole entry): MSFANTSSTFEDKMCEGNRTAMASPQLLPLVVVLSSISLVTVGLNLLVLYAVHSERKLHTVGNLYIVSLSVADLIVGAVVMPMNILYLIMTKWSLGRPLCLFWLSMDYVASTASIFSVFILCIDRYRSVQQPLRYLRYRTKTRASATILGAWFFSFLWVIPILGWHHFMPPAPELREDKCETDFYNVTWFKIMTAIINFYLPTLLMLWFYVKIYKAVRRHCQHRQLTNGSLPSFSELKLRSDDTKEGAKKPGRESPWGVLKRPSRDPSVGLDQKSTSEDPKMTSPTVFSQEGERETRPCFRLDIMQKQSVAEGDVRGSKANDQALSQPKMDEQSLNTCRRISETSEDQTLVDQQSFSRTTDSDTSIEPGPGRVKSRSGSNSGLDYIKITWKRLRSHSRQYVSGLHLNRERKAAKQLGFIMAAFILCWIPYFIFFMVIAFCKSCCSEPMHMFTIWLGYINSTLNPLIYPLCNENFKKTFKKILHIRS

[9] = target: Histamine H1 receptor (Rattus norvegicus) (UniProt P31390); experiment: Maximum response (E max) against H1 receptor in rat aorta; assay type: tissue-based
Sequence of Histamine H1 receptor (Rattus norvegicus) (P31390 whole entry): as above

[10] = target: Histamine H1 receptor (Cavia porcellus) (UniProt P31389); experiment: Maximum response (E max) against H1 receptor in guinea pig ileum; assay type: tissue-based
Histamine H1 receptor [11] = target: T1, Histamine H1 receptor; experiment: Apparent pA2 value of compound at 10 nM concentration of mepyramine in guinea pig aorta
Histamine H1 receptor [12] = target: T1, Histamine H1 receptor; experiment: Effective concentration against histamine H1 receptor in endothelium-Denuded rings of guinea pig Aorta
Histamine H1 receptor [13] = target: T2, Histamine H1 receptor; experiment: Apparent pA2 value of compound at 50 nM concentration of mepyramine in rat aorta; assay type: functional, tissue-based; conditions: read-out: pA2 (converted)
Cavia porcellus [14] = species: Cavia porcellus; experiment: Full pA2 value of compound at 3-30 nM concentration of mepyramine in guinea pig ileum; assay type: functional; conditions: read-out: pA2 (converted)
Cavia porcellus [15] = species: Cavia porcellus; experiment: Apparent pA2 value of compound at 3 nM concentration of mepyramine in guinea pig ileum
Histamine H1 receptor [16] = target: T1, Histamine H1 receptor; experiment: Apparent pA2 value of compound at 10 nM concentration of mepyramine in guinea pig aorta; remark: listed apart in the source
[17] = target: Histamine H1 receptor (Cavia porcellus) (UniProt P31389); experiment: Concentration required for agonistic activity against histamine H1 receptor in guinea pig ileum; assay type: functional, tissue-based
Cavia porcellus [18] = species: Cavia porcellus; experiment: Apparent pA2 value of compound at 10 nM concentration of mepyramine in guinea pig aorta
Cavia porcellus [19] = species: Cavia porcellus; experiment: tissue or blood; conditions: Ileum, read-out: pA2 (converted)
Cavia porcellus [20] = species: Cavia porcellus; experiment: Apparent pD2 value of compound at 3 nM concentration of mepyramine in guinea pig ileum; assay type: functional
Histamine H1 receptor [21] = target: T2, Histamine H1 receptor; experiment: as §2; assay type: tissue-based
[22] = target: Histamine H1 receptor (Cavia porcellus) (UniProt P31389); experiment: as §1; assay type: functional, tissue-based
Cavia porcellus [23] = species: Cavia porcellus; experiment: Apparent pA2 value of compound at 100 nM concentration of mepyramine in guinea pig aorta
Histamine H1 receptor [24] = target: T1, Histamine H1 receptor; experiment: Apparent pA2 value of compound at 10 nM concentration of mepyramine in guinea pig aorta; remark: listed apart in the source
Cavia porcellus [25] = species: Cavia porcellus; experiment: Full pA2 value of compound at 2-100 nM concentration of mepyramine in guinea pig ileum; assay type: functional; conditions: read-out: pA2 (converted)
[26] = target: Histamine H1 receptor (Cavia porcellus) (UniProt P31389); experiment: Maximum response (E max) against Histamine H1 receptor in guinea pig ileum; assay type: tissue-based
Histamine H2 receptor = Histamine H2 receptor (Cavia porcellus, UniProt P47747); experiment: Tested for inhibition of histamine H2 receptor-induced rise in heart rate in guinea pig right atrium in the presence of mepyramine at a concentration of 0.3 micro M; assay type: tissue-based, Cardiac atrium
Sequence of Histamine H2 receptor (P47747 whole entry): as the sequence (P47747 whole entry) above

T1 sequence (P31389 whole entry): as the sequence (P31389 whole entry) above

| Structure (SMILES) | EC50 (Histamine H1 receptor [1]) [nM] | pKp [2] | Kb [3] [nM] | pD2 [4] | Kb (Cavia porcellus [5]) [nM] | Kb (Histamine H3 receptor) [nM] | Concentration [6] [µM] | Emax [7] | EC50 (Histamine H1 receptor [12]) [nM] | also measured |
| --- | --- | --- | --- | --- | --- | --- | --- | --- | --- | --- |
| c1ccc(C(CCc2nc(CCNCCCCCc3cccnc3)c[nH]2)c2ccccc2)cc1 | 26.3 | 6.61 | 562 | 5.25 | 1.48 | > 316 | 3 | 84% | – | – |
| c1ccc(C(CCc2nc(CCNCCCCc3ccccn3)c[nH]2)c2ccccc2)cc1 | 6.92 | 7.45 | 741 | 4.78 | – | > 501 | 3 | 89% | 14.1 | EC50 (Histamine H1 receptor [8]): 240 nM; Emax [9]: 65%; Emax [10]: 89%; Kb (Histamine H1 receptor [11]): 1.62 nM; Kb (Histamine H1 receptor [13]): 6.17 nM; Kb (Cavia porcellus [14]): 0.661 nM |
| c1ccc(C(CCc2nc(CCNCCCCc3cccnc3)c[nH]2)c2ccccc2)cc1 | 13.5 | 6.88 | – | 4.77 | 1.7 | – | 3 | 88% | – | – |
| c1ccc(C(CCc2nc(CCNCCCc3ccccn3)c[nH]2)c2ccccc2)cc1 | 21.4 | 7.13 | 457 | 4.96 | – | > 316 | 3 | – | – | Kb (Cavia porcellus [15]): 1.66 nM; Emax [10]: 80% |
| c1ccc(C(CCc2nc(CCNCCCc3c[nH]cn3)c[nH]2)c2ccccc2)cc1 | 13.5 | 7.14 | 776 | 3.92 | 1.86 | 123 | 0.1 | 95% | – | – |
| NCCc1cnc(CCC(c2ccccc2)c2ccccc2)[nH]1 | – | – | – | – | – | – | – | – | 158 | – |
| c1ccc(C(CCc2nc(CCNCCc3ccncc3)c[nH]2)c2ccccc2)cc1 | 115 | 6.02 | 1000 | 4.37 | 1.48 | > 501 | 10 | 78% | – | – |
| c1ccc(C(CCc2nc(CCNCCc3cccnc3)c[nH]2)c2ccccc2)cc1 | 77.6 | 6.52 | 7080 | 4.62 | 0.851 | > 501 | 10 | 64% | 83.2 | Emax [10]: 64%; Kb (Histamine H1 receptor [16]): 3.24 nM |
| NCCc1c[nH]c(CCC(c2ccccc2)c2ccccc2)n1 | – | 6.04 | – | – | – | – | – | 100% and 84% | – | Concentration [17]: 3 µM; Emax [9]: 50%; Kb (Cavia porcellus [18]): 0.977 nM |
| NCCc1c[nH]cn1 [HISTAMINE] | – | – | – | – | – | – | – | – | – | Kb (Cavia porcellus [19]): 0.851 nM |
| c1ccc(C(CCc2nc(CCNCCCCCc3ccncc3)c[nH]2)c2ccccc2)cc1 | 95.5 | 5.9 | – | 4.12 | – | – | 10 | 57% | – | pD2 (Cavia porcellus [20]): 8.63 |
| c1ccc(C(CCc2nc(CCNCCCc3ccncc3)c[nH]2)c2ccccc2)cc1 | 269 | 5.69 | – | 4.36 | – | – | 10 | 48% | – | pD2 (Cavia porcellus [20]): 8.49 |
| c1ccc(C(CCc2nc(CCNCCc3ccccn3)c[nH]2)c2ccccc2)cc1 | 21.4 | – | 5010 | 4.37 | – | > 501 | 10 | 92% | 81.3 | Emax [9]: 59%; Kb (Cavia porcellus [15]): 1.74 nM; Emax [10]: 92%; Kb (Histamine H1 receptor [11]): 4.37 nM; Kb (Histamine H1 receptor [13]): 10.5 nM; EC50 (Histamine H1 receptor [21]): 525 nM; pKp [22]: 7.15 |
| c1ccc(C(CCc2nc(CCNCCCCc3ccncc3)c[nH]2)c2ccccc2)cc1 | 24 | 6.56 | – | 4.59 | 1.12 | – | 10 | 84% | – | – |
| CNCCc1c[nH]c(CCC(c2ccccc2)c2ccccc2)n1 | – | 6.45 | – | – | – | – | – | – | – | Kb (Cavia porcellus [23]): 1.78 nM |
| c1ccc(C(CCc2nc(CCNCCCCCc3ccccn3)c[nH]2)c2ccccc2)cc1 | 15.5 | 6.74 | 513 | 5.02 | 1.82 | > 316 | 3 | 83% | – | – |
| c1ccc(C(CCc2nc(CCNCCCc3cccnc3)c[nH]2)c2ccccc2)cc1 | 117 | 6.18 | – | 4.05 | 1.82 | – | 10 | 48% | – | – |
| CNCCc1cnc(CCC(c2ccccc2)c2ccccc2)[nH]1 | – | – | – | – | – | – | – | – | 39.8 | – |
| c1ccc(C(CCc2nc(CCNCCc3cnc[nH]3)c[nH]2)c2ccccc2)cc1 | 5.5 | 7.67 | 4790 | – | – | > 1000 | – | – | 9.77 | EC50 (Histamine H1 receptor [8]): 295 nM; Concentration [17]: 0.1 µM; Emax [9]: 56%; Emax [10]: 96%; Kb (Histamine H1 receptor [24]): 3.24 nM; Kb (Histamine H1 receptor [13]): 9.55 nM; Kb (Cavia porcellus [25]): 1.48 nM; Emax [26]: 96%; EC50 (Histamine H2 receptor): 10 µM |
| c1ccc(C(CCc2nc(CCNCCCCc3c[nH]cn3)c[nH]2)c2ccccc2)cc1 | 123 | 6.17 | 417 | 4.12 | – | 10.2 | 10 | 86% | – | Kb (Cavia porcellus [15]): 1.7 nM |
